Assay results reported in paper PMC9482816 (Journal of medicinal chemistry, 2022).
Entries after “also recorded” stand apart in the source; their conditions may differ.

Columns and labels:
G9a [1] = target: T1, G9a (Homo sapiens, UniProt Q96KQ7); experiment: Mass spectrometry based analysis of G9a-inhibitor adduct formation; type: binding; conditions: for covalent modification of G9a (MS-based analysis, in words): after 1 h of incubation
T1 sequence (Q96KQ7 913-1193): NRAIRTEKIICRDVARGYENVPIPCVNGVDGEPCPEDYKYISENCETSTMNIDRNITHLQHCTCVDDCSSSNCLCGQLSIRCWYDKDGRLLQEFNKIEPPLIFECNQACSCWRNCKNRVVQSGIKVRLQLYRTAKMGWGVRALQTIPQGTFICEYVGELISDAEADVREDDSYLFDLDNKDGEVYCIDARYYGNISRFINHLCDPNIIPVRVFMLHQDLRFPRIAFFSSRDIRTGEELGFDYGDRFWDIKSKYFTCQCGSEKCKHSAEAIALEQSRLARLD
Summary of the method: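 Purified human G9a catalytic domain (residues 913–1193), 5 μM in 50 mM Tris-HCl pH 7.5, 150 mM NaCl, incubated 1 h at room temperature with 50 μM test compound or DMSO. Intact protein analysed by electrospray LC/TOF mass spectrometry. Protein–inhibitor adduct quantified from the mass shift over unmodified G9a (34 314 Da).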

[2] = tested on: H3K9me2 level in MDA-MB-231 cells; experiment: Western blot analysis for H3K9me2 in MDA-MB-231 cells; type: cell-based; conditions: 0.2, 1, or 5 μM for 24, 48, or 72 h
[3] = tested on: H3K9me2 level in K562 cells; experiment: Western blot analysis for H3K9me2 in K562 cells; type: cell-based; conditions: treated for 48 h
GLP [4] = target: T2, GLP (Homo sapiens, UniProt Q9H9B1); experiment: Isothermal titration calorimetry; type: binding; conditions: ITC
T2 sequence (Q9H9B1 982-1266): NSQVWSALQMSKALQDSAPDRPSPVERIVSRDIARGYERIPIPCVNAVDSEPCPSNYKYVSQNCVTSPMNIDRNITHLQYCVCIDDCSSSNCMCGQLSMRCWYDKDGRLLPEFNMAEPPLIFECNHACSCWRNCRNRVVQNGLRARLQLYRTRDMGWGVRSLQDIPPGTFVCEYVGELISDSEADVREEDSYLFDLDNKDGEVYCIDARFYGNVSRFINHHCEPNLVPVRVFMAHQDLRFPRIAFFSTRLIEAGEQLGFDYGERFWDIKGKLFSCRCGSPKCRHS

[5] = tested on: 21 other methyltransferases (PKMTs and PRMTs); experiment: Selectivity assays against other methyltransferases; type: biochemical; conditions: compound at 1 μM; any of the 21 enzymes
Summary of the method: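 Radioactivity-based scintillation proximity format that follows transfer of the 3H-labelled methyl group from SAM to substrate. Test compound at 1 μM, run in duplicate against each methyltransferase. Inhibition expressed as percentage of control enzyme activity.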

MDA-MB-231 cells = experiment: Cytotoxicity assay; type: cell-based; conditions: 3 days, CCK-8 (Figure S2)
Summary of the method: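 MDA-MB-231 cells are seeded at 1 × 10^4 cells per well and exposed to test compound at various concentrations for 3 days. Viability is read with CCK-8 following the kit protocol. Values are plotted from triplicate experiments.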

G9a [6] = target: T3, G9a (Homo sapiens, UniProt Q96KQ7); experiment: Radioactivity-based scintillation proximity biochemical assay, G9a; conditions: preincubation 5, 15, 45 min
T3 sequence (Q96KQ7 1-1210): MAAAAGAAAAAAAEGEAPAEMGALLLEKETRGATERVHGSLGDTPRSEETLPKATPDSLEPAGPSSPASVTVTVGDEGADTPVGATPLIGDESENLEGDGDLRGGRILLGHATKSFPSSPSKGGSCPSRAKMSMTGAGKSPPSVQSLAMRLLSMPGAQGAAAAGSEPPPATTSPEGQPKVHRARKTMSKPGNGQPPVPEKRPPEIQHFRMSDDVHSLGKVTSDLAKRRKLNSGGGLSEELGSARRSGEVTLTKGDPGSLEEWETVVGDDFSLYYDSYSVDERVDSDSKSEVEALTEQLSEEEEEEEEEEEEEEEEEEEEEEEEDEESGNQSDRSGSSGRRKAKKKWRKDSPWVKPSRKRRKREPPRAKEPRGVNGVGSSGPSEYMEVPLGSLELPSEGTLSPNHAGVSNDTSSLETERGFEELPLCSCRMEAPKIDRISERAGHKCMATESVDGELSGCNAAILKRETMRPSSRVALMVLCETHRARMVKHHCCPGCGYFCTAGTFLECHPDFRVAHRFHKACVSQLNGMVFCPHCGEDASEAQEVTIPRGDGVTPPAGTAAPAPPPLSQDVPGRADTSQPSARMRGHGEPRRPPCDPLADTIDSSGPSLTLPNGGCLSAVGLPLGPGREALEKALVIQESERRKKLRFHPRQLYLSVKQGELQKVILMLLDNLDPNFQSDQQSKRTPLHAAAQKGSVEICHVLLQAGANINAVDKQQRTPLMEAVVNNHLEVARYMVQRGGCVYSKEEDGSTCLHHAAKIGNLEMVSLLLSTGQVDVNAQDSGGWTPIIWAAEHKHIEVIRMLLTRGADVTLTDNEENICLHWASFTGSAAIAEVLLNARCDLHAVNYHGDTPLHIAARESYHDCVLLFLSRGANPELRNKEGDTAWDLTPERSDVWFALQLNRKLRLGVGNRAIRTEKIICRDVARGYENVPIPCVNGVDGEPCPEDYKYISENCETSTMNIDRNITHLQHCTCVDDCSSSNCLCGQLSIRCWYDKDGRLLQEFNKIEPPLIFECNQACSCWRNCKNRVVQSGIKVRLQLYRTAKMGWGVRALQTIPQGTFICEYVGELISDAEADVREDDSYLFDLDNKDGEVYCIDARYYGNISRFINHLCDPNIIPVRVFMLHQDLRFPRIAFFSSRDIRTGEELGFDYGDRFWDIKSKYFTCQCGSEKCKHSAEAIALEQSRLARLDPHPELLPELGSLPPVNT
Summary of the method: (§1)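 Tritiated methyl transfer from SAM to H3 peptide, read by scintillation proximity. Enzymes are recombinant human catalytic domains: G9a (913–1193) and GLP (982–1266), each at 5 nM. Substrate is H3 peptide at 0.05 μM and SAM cofactor at 1 μM. Test compound is preincubated with enzyme for 5, 15 or 45 min. Run by a contract lab in four replicates.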

GLP [7] = target: T4, GLP (Homo sapiens, UniProt Q9H9B1); experiment: Radioactivity-based scintillation proximity biochemical assay, GLP; conditions: preincubation 5, 15, 45 min
T4 sequence (Q9H9B1 1-1298): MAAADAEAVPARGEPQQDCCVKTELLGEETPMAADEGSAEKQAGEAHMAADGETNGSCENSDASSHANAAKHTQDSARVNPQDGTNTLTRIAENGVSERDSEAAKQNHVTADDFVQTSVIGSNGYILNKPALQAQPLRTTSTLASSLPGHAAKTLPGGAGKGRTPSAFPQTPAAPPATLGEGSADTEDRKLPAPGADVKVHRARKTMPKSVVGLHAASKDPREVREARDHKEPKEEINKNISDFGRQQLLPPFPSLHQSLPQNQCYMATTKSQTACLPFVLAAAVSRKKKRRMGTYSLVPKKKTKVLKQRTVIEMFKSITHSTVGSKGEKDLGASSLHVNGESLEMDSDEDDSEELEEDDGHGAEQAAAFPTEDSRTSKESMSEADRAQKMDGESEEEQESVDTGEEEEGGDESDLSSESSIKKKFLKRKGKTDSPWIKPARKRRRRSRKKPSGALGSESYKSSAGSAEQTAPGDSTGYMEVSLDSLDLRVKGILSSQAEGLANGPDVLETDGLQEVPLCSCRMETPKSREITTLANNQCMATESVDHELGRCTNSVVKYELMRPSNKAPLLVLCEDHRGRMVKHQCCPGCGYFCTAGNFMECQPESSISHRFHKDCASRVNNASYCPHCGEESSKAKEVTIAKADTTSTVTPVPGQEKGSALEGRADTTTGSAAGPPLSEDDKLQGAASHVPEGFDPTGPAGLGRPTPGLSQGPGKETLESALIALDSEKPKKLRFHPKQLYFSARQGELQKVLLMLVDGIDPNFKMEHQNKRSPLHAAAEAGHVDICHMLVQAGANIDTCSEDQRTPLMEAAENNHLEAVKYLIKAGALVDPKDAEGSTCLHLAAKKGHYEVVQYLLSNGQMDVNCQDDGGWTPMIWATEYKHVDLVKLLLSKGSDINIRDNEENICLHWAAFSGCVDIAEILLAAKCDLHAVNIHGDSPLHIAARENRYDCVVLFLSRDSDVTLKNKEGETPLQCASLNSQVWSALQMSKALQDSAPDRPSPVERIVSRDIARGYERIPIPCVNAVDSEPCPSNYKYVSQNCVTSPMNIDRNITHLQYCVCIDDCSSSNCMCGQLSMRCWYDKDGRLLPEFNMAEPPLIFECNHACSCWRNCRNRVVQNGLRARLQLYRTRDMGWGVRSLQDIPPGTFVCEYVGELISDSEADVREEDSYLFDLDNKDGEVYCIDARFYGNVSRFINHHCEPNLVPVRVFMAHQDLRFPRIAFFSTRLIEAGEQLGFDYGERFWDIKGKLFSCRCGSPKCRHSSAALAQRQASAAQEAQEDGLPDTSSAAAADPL
Summary of the method: as §1

Row | Structure (SMILES) | covalent modification of G9a (MS-based analysis, in words) (G9a [1]) | reduction of H3K9me2 level in MDA-MB-231 cells [2] | reduction of H3K9me2 level in K562 cells [3] | fold improved binding affinity to GLP compared to UNC0642 (GLP [4]) | inhibition effect against 21 PKMTs and PRMTs [5] | rate of G9a adduct formation compared to GLP adduct (G9a [1]; mass spectrometry, 0-120 min, 5 μM G9a or GLP, 50 μM compound) | inhibition of cell growth in MDA-MB-231 cells (MDA-MB-231 cells) | inhibition of G9a compared to GLP (G9a [6]) | inhibitory activity against G9a with preincubation time (G9a [6]) | inhibitory activity against GLP with preincubation time (GLP [7])
1 | C=CC(=O)N(C)c1nc(NC2CCN(C(C)C)CC2)c2cc(OC)c(OCCCN3CCCC3)cc2n1 [Compound 6, N-(4-((1-Isopropylpiperidin-4-yl)amino)-6-methoxy-7-(3-(pyrrolidin-1-yl)propoxy)-quinazolin-2-yl)-N-methylacrylamide] | completely lost its ability to covalently modify G9a |  |  |  |  |  |  |  |  | 
2 | C=CC(=O)Nc1nc(NC2CCN(C(C)C)CC2)c2cc(OC)c(OCCCN3CCCC3)cc2n1 [Compound 1, N-(4-((1-Isopropylpiperidin-4-yl)amino)-6-methoxy-7-(3-(pyrrolidin-1-yl)propoxy)-quinazolin-2-yl)acrylamide] |  | slightly lower potency than UNC0642 and compound 9 | reduced the H3K9me2 level in K562 cells |  |  |  |  |  |  | 
3 | CCC(=O)Nc1cc(NC2CCN(C(C)C)CC2)c2cc(OC)c(OCCCN3CCCC3)cc2n1 [Compound 9, N-(4-((1-Isopropylpiperidin-4-yl)amino)-6-methoxy-7-(3-(pyrrolidin-1-yl)propoxy)quinolin-2-yl)propionamide] | did not covalently modify G9a | displayed some cellular potency as a reversible inhibitor but was not as potent as compound 8 |  |  |  |  |  |  |  | 
4 | C=CC(=O)Nc1cc(NC2CCN(C(C)C)CC2)c2cc(OC)c(OCCCN3CCCC3)cc2n1 [Compound 8, N-(4-((1-Isopropylpiperidin-4-yl)amino)-6-methoxy-7-(3-(pyrrolidin-1-yl)propoxy)quinolin-2-yl)acrylamide] |  | effectively reduced the H3K9me2 mark in a concentration- and time-dependent manner; also recorded: improved potency compared to UNC0642 and compound 9 | reduced the H3K9me2 level in K562 cells; also recorded: much better potency compared to compound 1 and slightly better potency compared to UNC0642 | 1.3 fold | ≤ 50% | faster than that of the GLP–compound 8 adduct | more effective than compound 1 and UNC0642 in suppressing the growth of MDA-MB-231 cells | more effectively inhibited G9a than GLP at all three time points | improved inhibitory activity against G9a and GLP with increased preincubation time | improved inhibitory activity against G9a and GLP with increased preincubation time
